Activity calls are given as the source filed them. The calls are words filed in the database; no cut-off is given here.
How the values were obtained:
Aurora kinase B [1] = biological target: T1, Aurora kinase B (Homo sapiens, UniProt Q96GD4); assay: Inhibition of Aurora B (unknown origin) using myelin protein as substrate assessed as ADP generation at 10 uM after 60 mins by ADP-glo assay relative to staurosporine
Summary of the method: (§1)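 Aurora A and Aurora B activity read by ADP-Glo, measuring ADP formed from ATP during the kinase reaction. Compounds tested at 10 μM. Inhibition expressed as percentage relative to the staurosporine positive control.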

[2] = biological target: T2, Aurora kinase A (Homo sapiens) (UniProt O14965); assay: Inhibition of Aurora A (unknown origin) using myelin protein as substrate assessed as ADP generation at 10 uM after 60 mins by ADP-glo assay relative to staurosporine; summary of the method: as §1
T2 sequence (whole entry): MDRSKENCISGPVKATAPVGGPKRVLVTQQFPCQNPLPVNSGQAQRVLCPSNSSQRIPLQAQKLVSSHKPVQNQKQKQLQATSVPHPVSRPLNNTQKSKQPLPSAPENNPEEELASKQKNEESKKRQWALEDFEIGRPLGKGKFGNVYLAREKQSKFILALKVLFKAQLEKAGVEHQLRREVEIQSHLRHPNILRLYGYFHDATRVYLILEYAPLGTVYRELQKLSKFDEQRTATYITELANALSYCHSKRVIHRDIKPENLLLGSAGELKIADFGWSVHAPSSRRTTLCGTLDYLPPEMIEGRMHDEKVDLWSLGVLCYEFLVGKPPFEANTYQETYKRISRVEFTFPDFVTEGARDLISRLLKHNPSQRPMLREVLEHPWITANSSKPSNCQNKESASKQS

Aurora kinase B [3] = biological target: T1, Aurora kinase B; assay: Inhibition of Aurora B (unknown origin) using myelin protein as substrate assessed as ADP generation after 60 mins by ADP-glo assay
[4] = Cytotoxicity against human PC3 cells assessed as reduction in cell growth after 48 hrs by SRB assay; type: functional; details: PC-3, 48 h
[5] = Cytotoxicity against human NUGC3 cells assessed as reduction in cell growth after 48 hrs by SRB assay; type: functional; details: NUGC-3, 48 h
[6] = Cytotoxicity against human HCT15 cells assessed as reduction in cell growth after 48 hrs by SRB assay; type: functional; details: HCT-15, 48 h
NCI-H23 = assay: Cytotoxicity against human NCI-H23 cells assessed as reduction in cell growth after 48 hrs by SRB assay; type: functional; details: NCI-H23, 48 h
ACHN = assay: Cytotoxicity against human ACHN cells assessed as reduction in cell growth after 48 hrs by SRB assay; type: functional
MDA-MB-231 = assay: Cytotoxicity against human MDA-MB-231 cells assessed as reduction in cell growth after 48 hrs by SRB assay; type: functional; details: MDA-MB-231, 48 h
PC-3 = assay: Antitumor activity against human PC3 cells xenografted in nu/nu BALB/c mouse assessed as tumor growth inhibition at 50 mg/kg, po administered qd for 16 days relative to control; type: functional, organism-based
Summary of the method: (§2)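 PC-3 prostate tumours grown as xenografts in nude mice. Dosed orally at 50 mg/kg once daily for 16 days; vehicle was 10% dimethylacetamide plus 10% Tween 80 in water. Tumour volume measured every two or three days, tumours weighed after harvest on day 16, and body weight followed throughout. Treated groups compared with vehicle by Student's t-test.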

Mus musculus = assay: Toxicity in nu/nu BALB/c mouse xenografted with human PC3 cells assessed as loss in body weight at 50 mg/kg, po administered qd for 16 days measured during compound dosing; type: organism-based, PC-3; details: in vivo, 384 h; summary of the method: as §2

T1 sequence (Q96GD4 whole entry): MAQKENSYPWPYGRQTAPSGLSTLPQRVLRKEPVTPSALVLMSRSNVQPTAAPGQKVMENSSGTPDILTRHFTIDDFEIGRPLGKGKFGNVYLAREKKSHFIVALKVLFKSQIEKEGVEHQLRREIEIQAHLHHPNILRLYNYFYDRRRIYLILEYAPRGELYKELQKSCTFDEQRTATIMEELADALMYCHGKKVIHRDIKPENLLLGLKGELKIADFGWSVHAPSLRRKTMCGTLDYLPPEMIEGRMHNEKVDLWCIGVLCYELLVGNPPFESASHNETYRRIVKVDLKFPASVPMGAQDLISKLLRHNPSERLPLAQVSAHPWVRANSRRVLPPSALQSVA

Row | Compound | inhibition (Aurora kinase B [1]) | inhibition [2] | other results
1 | O=C(Nc1ccc(Br)cc1)Nc1ccc(COc2ccc3nc(NCCN4CCOCC4)oc3c2)cc1 | 55% | inactive | 
2 | O=C(Nc1ccc(COc2ccc3oc(NCCN4CCOCC4)nc3c2)cc1)Nc1ccc(Cl)c(Cl)c1 | 74% | 5% | 
3 | O=C(Nc1ccc(CNc2nc3ccc(OCCN4CCOCC4)cc3o2)cc1)Nc1cccc(Cl)c1 | 58% | 13% | 
4 | O=C(Nc1ccc(Cl)cc1)Nc1ccc(COc2ccc3nc(NCCN4CCOCC4)oc3c2)cc1 | 94% | inactive | IC50 (Aurora kinase B [3]): 50.4 µM
5 | O=C(Nc1ccc(F)cc1)Nc1ccc(CNc2nc3ccc(OCCN4CCOCC4)cc3o2)cc1 | 34% | inactive | 
6 | O=C(Nc1cccc(Cl)c1)Nc1cccc(CNc2nc3ccc(OCCN4CCOCC4)cc3o2)c1 | inactive |  | 
7 | O=C(Nc1ccc(CNc2nc3ccc(OCCN4CCOCC4)cc3o2)cc1)Nc1cccc(F)c1 | 63% | 7% | 
8 | O=C(Nc1ccc(Br)cc1)Nc1ccc(CNc2nc3cc(OCCN4CCOCC4)ccc3o2)cc1 | 35% | -6% | 
9 | O=C(Nc1ccc(COc2ccc3nc(NCCN4CCOCC4)oc3c2)cc1)Nc1ccc(Cl)c(Cl)c1 | 70% | 2% | IC50 (Aurora kinase B [3]): 49.4 µM
10 | O=C(Nc1ccccc1CNc1nc2ccc(OCCN3CCOCC3)cc2o1)c1ccccc1 | inactive |  | 
11 | O=C(Nc1ccc(Cl)cc1)Nc1ccc(CNc2nc3cc(OCCN4CCOCC4)ccc3o2)cc1 | 42% | 8% | 
12 | O=C(Nc1cccc(CNc2nc3ccc(OCCN4CCOCC4)cc3o2)c1)c1ccccc1 | 1% |  | 
13 | COc1ccc(NC(=O)Nc2ccc(CNc3nc4ccc(OCCN5CCOCC5)cc4o3)cc2)cc1 | 76% | 10% | 
14 | O=C(Nc1ccc(Cl)cc1)Nc1cccc(CNc2nc3ccc(OCCN4CCOCC4)cc3o2)c1 | 45% | 8% | 
15 | O=C(Nc1ccc(Cl)cc1)Nc1ccc(COc2ccc3oc(NCCN4CCOCC4)nc3c2)cc1 | 37% | 4% | 
16 | O=C(Nc1ccc(CNc2nc3ccc(OCCN4CCOCC4)cc3o2)cc1)c1ccccc1 | 21% |  | 
17 | O=C(Nc1ccc(Br)cc1)Nc1ccc(CNc2nc3ccc(OCCN4CCOCC4)cc3o2)cc1 | 69% | inactive | 
18 | O=C(Nc1ccc(Cl)cc1)Nc1ccc(CNc2nc3ccc(OCCN4CCOCC4)cc3o2)cc1 | 66% | 5% | GI50 [4]: 6.2 µM; GI50 [5]: 5.5 µM; GI50 [6]: 4.8 µM; GI50 (NCI-H23): 4 µM; IC50 (Aurora kinase B [3]): 10.2 µM; GI50 (ACHN): 2.2 µM; GI50 (MDA-MB-231): 7.6 µM
19 | Cc1ccc(NC(=O)Nc2ccc(CNc3nc4ccc(OCCN5CCOCC5)cc4o3)cc2)cc1 | 65% | inactive | 
20 | O=C(Nc1ccccc1)Nc1cccc(COc2ccc3nc(NCCN4CCOCC4)oc3c2)c1 | 80% | 1% | 
21 | O=C(Nc1ccccc1)Nc1ccc(CNc2nc3ccc(OCCN4CCOCC4)cc3o2)cc1 | 40% | 15% | 
22 | O=C(Nc1ccc(Br)cc1)Nc1ccc(COc2ccc3oc(NCCN4CCOCC4)nc3c2)cc1 | 74% | 3% | 
23 | O=C(Nc1ccc(CNc2nc3ccc(OCCN4CCOCC4)cc3o2)cc1)Nc1ccc(Cl)cc1Cl | 86% | 8% | IC50 (Aurora kinase B [3]): 0.7 µM
24 | O=C(Nc1ccc(CNc2nc3ccc(OCCN4CCOCC4)cc3o2)cc1)Nc1ccc(Cl)c(Cl)c1 | 88% | 24% | GI50 [4]: 4.8 µM; GI50 [5]: 8.4 µM; GI50 [6]: 3 µM; GI50 (NCI-H23): 3.4 µM; TGI (PC-3): Active; Activity (Mus musculus): Non-toxic; IC50 (Aurora kinase B [3]): 0.6 µM; GI50 (ACHN): 2.6 µM; GI50 (MDA-MB-231): 5 µM
25 | O=C(Nc1ccccc1)Nc1cccc(CNc2nc3ccc(OCCN4CCOCC4)cc3o2)c1 | 30% |  | 
